Measured values from ChEMBL document CHEMBL1151940, “Chemical and biological investigation of cyclopropyl containing diaryl-pyrazole-3-carboxamides as novel and potent cannabinoid type 1 receptor antagonists” (J Med Chem, 2009).

Experiments:
Cannabinoid receptor 1 = Cannabinoid receptor 1 (Rattus norvegicus, UniProt P20272); experiment: Displacement of [3H]SR141716A from CB1 receptor in rat cerebellum by scintillation spectrometry; type: tissue-based
Mus musculus [1] = experiment: Inhibition of WIN-55212-2-induced hypothermia in po dosed CD1 mouse assessed as rectal temperature administered 15 mins prior to WIN-55212 challenge measured after 45 mins post-induction; type: functional
Outline: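 Mice were pretreated, then 15 min later given WIN 55,212-2 (3 mg/kg ip) or vehicle; rectal temperature was read 45 min after that. n=8/group. Analysis was one-way ANOVA with Tukey post hoc test. ED50 values were derived for attenuation of hypothermia.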

Mus musculus [2] = experiment: Antiobesity activity in TBU8 high fat diet-induced obese C57/BL6 mouse assessed as body weight at 3 mg/kg, po administered once daily for 14 days (Rvb=41.90 g); type: functional, C57Bl/6
Mus musculus [3] = experiment: Antiobesity activity in TBU8 high fat diet-induced obese C57/BL6 mouse assessed as serum glucose level at 3 mg/kg, po administered once daily for 14 days (reference value: 9.52+/-0.38 […]); type: functional, C57Bl/6
Mus musculus [4] = experiment: Antiobesity activity in TBU8 high fat diet-induced obese C57/BL6 mouse assessed as serum cholesterol level at 3 mg/kg, po administered once daily for 14 days (reference value: 5.35+/-0.12 […]); type: functional, C57Bl/6
Mus musculus [5] = experiment: Antiobesity activity in TBU8 high fat diet-induced obese C57/BL6 mouse assessed as serum triglyceride level at 3 mg/kg, po administered once daily for 14 days (reference value: 1.42+/-0.04 […]); type: functional, C57Bl/6
Mus musculus [6] = experiment: Antiobesity activity in TBU8 high fat diet-induced obese C57/BL6 mouse assessed as serum HDL-cholesterol level at 3 mg/kg, po administered once daily for 14 days (Rvb=4.42+/-0.08 […]); type: functional, C57Bl/6
Mus musculus [7] = experiment: Antiobesity activity in TBU8 high fat diet-induced obese C57/BL6 mouse assessed as serum LDL-cholesterol level at 3 mg/kg, po administered once daily for 14 days (Rvb=0.84+/-0.03 […]); type: functional, C57Bl/6
Mus musculus [8] = experiment: Appetite suppressant activity in fasted CD1 mouse assessed as decrease in palatable chow intake at 10 mg/kg, po administered 1 hr before food consumption measured after 1 hr relative to control; type: functional; parameters: scale not given: the % may be the effect or the level left
Outline: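 CD1 mice (>25 g) were housed singly for ≥3 days, then fasted 16 h. Compound or vehicle (5% Tween 80) was given orally in the home cage. After 1 h, pre-weighed palatable chow was offered and reweighed 1 h later. Intake was expressed as % difference from control mean (n=8-10/group).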

Mus musculus [9] = experiment: Antiobesity activity in po dosed TBU8 high fat diet-induced obese C57/BL6 mouse assessed as decrease in body weight administered once daily for 14 days; type: functional, organism-based; settings: C57Bl/6
Outline: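 TBU8 high-fat diet fed mice brought to about 60% excess body weight over lean controls (usually 6-8 weeks), isolated and grouped (n=8) balanced by body weight; 3-day habituation with daily tap water, then oral dosing once daily for 14 days against vehicle-treated fat controls; body weight taken at day 14; differences versus fat and lean controls tested.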

Mus musculus [10] = experiment: Antiobesity activity in TBU8 high fat diet-induced obese C57/BL6 mouse assessed as decrease in body weight at 3 mg/kg, po administered once daily for 14 days relative to fat control; type: functional, C57Bl/6; parameters: scale not given: the % may be the effect or the level left
Mus musculus [11] = experiment: Antiobesity activity in TBU8 high fat diet-induced obese C57/BL6 mouse assessed as decrease in body weight at 10 mg/kg, po administered once daily for 14 days relative to fat control; type: functional, C57Bl/6; parameters: scale not given: the % may be the effect or the level left
Mus musculus [12] = experiment: Antiobesity activity in TBU8 high fat diet-induced obese C57/BL6 mouse assessed as decrease in body weight at 30 mg/kg, po administered once daily for 14 days relative to fat control; type: functional, C57Bl/6; parameters: scale not given: the % may be the effect or the level left
Mus musculus [13] = experiment: Antiobesity activity in TBU8 high fat diet-induced obese C57/BL6 mouse assessed as decrease in obese-induced elevated serum cholesterol level at 30 mg/kg, po administered once daily for 14 days relative to fat control; type: functional, C57Bl/6; parameters: scale not given: the % may be the effect or the level left
Mus musculus [14] = experiment: Antiobesity activity in TBU8 high fat diet-induced obese C57/BL6 mouse assessed as body weight at 30 mg/kg, po administered once daily for 14 days (Rvb=41.90 g); type: functional, C57Bl/6
Mus musculus [15] = experiment: Antiobesity activity in TBU8 high fat diet-induced obese C57/BL6 mouse assessed as serum glucose level at 30 mg/kg, po administered once daily for 14 days (reference value: 9.52+/-0.38 […]); type: functional, C57Bl/6
Mus musculus [16] = experiment: Antiobesity activity in TBU8 high fat diet-induced obese C57/BL6 mouse assessed as serum cholesterol level at 30 mg/kg, po administered once daily for 14 days (reference value: 5.35+/-0.12 […]); type: functional, C57Bl/6
Mus musculus [17] = experiment: Antiobesity activity in TBU8 high fat diet-induced obese C57/BL6 mouse assessed as serum triglyceride level at 30 mg/kg, po administered once daily for 14 days (reference value: 1.42+/-0.04 […]); type: functional, C57Bl/6
Mus musculus [18] = experiment: Antiobesity activity in TBU8 high fat diet-induced obese C57/BL6 mouse assessed as serum HDL-cholesterol level at 30 mg/kg, po administered once daily for 14 days (Rvb=4.42+/-0.08 […]); type: functional, C57Bl/6
Mus musculus [19] = experiment: Antiobesity activity in TBU8 high fat diet-induced obese C57/BL6 mouse assessed as serum LDL-cholesterol level at 30 mg/kg, po administered once daily for 14 days (Rvb=0.84+/-0.03 […]); type: functional, C57Bl/6
Mus musculus [20] = experiment: Antiobesity activity in TBU8 high fat diet-induced obese C57/BL6 mouse assessed as body weight at 10 mg/kg, po administered once daily for 14 days (Rvb=41.90 g); type: functional, C57Bl/6
Mus musculus [21] = experiment: Antiobesity activity in TBU8 high fat diet-induced obese C57/BL6 mouse assessed as serum glucose level at 10 mg/kg, po administered once daily for 14 days (reference value: 9.52+/-0.38 […]); type: functional, C57Bl/6
Mus musculus [22] = experiment: Antiobesity activity in TBU8 high fat diet-induced obese C57/BL6 mouse assessed as serum cholesterol level at 10 mg/kg, po administered once daily for 14 days (reference value: 5.35+/-0.12 […]); type: functional, C57Bl/6
Mus musculus [23] = experiment: Antiobesity activity in TBU8 high fat diet-induced obese C57/BL6 mouse assessed as serum triglyceride level at 10 mg/kg, po administered once daily for 14 days (reference value: 1.42+/-0.04 […]); type: functional, C57Bl/6
Mus musculus [24] = experiment: Antiobesity activity in TBU8 high fat diet-induced obese C57/BL6 mouse assessed as serum HDL-cholesterol level at 10 mg/kg, po administered once daily for 14 days (Rvb=4.42+/-0.08 […]); type: functional, C57Bl/6
Mus musculus [25] = experiment: Antiobesity activity in TBU8 high fat diet-induced obese C57/BL6 mouse assessed as serum LDL-cholesterol level at 10 mg/kg, po administered once daily for 14 days (Rvb=0.84+/-0.03 […]); type: functional, C57Bl/6

Cannabinoid receptor 1, sequence (P20272 whole entry): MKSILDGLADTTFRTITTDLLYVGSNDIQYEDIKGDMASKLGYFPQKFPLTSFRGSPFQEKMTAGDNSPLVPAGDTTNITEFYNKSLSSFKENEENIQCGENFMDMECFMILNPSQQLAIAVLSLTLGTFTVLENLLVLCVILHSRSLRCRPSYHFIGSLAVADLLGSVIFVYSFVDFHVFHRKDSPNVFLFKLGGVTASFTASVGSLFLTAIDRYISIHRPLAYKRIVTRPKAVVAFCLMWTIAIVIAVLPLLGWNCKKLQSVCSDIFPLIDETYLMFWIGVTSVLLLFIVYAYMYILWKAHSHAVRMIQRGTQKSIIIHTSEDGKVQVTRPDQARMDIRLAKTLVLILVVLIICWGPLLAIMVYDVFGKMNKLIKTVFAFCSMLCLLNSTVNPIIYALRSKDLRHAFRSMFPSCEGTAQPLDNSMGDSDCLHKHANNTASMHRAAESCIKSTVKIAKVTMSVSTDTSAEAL

In the case of `Cc1c(C(=O)NN2CCCCC2)nn(-c2ccc(Cl)cc2Cl)c1-c1ccc(C2CCCC2)cc1`, the Ki (Cannabinoid receptor 1) is reported as 15 nM and the ED50 (Mus musculus [1]) is reported as ≥ 3 mg/kg.
In the case of `Cc1c(C(=O)NN2CCCCC2)nn(-c2ccc(Cl)cc2F)c1-c1ccc(C2CC2)cc1`, the Ki (Cannabinoid receptor 1) is reported as 14 nM.
`C[C@H](NC(=O)C(C)(C)Oc1ccc(C(F)(F)F)cn1)[C@@H](Cc1ccc(Cl)cc1)c1cccc(C#N)c1` [TARANABANT] was tested, and the Activity (Mus musculus [2]) was 33.7 g, the Activity (Mus musculus [3]) was 9.11 mM and the Activity (Mus musculus [4]) was 5.01 mM. It also gave an Activity (Mus musculus [5]) of 1.44 mM, an Activity (Mus musculus [6]) of 4.16 mM and an Activity (Mus musculus [7]) of 0.82 mM.
Molecule `Cc1c(C(=O)NN2CCCCC2)nn(-c2ccc(F)cc2Cl)c1-c1ccc(C2CC2)cc1` has a Ki (Cannabinoid receptor 1) of 8 nM.
`Cc1c(C(=O)NN2CCCCC2)nn(-c2ccc(Cl)cc2Cl)c1-c1ccc(C2CC2)cc1` gave a Ki (Cannabinoid receptor 1) of 3 nM.
Work on `COc1c(C(=O)NN2CCCCC2)nn(-c2ccc(Cl)cc2Cl)c1-c1ccc(C2CC2)cc1` yielded a Ki (Cannabinoid receptor 1) of 3 nM.
`Cc1c(C(=O)NN2CCCCC2)nn(-c2ccccc2F)c1-c1ccc(C2CC2)cc1` gave a Ki (Cannabinoid receptor 1) of 11 nM.
With `Cc1c(C(=O)NN2CCCCC2)nn(-c2ccccc2)c1-c1ccc(C2CC2)cc1` the Ki (Cannabinoid receptor 1) was 66 nM.
`O=C(NN1CCCCC1)c1cc(-c2ccc(C3CC3)cc2)n(-c2ccc(Cl)cc2Cl)n1` was tested, and the Ki (Cannabinoid receptor 1) was 16 nM.
With `Cc1c(C(=O)NN2CCCCC2)nn(-c2ccc(F)cc2)c1-c1ccc(C2CC2)cc1` the Ki (Cannabinoid receptor 1) was 190 nM.
With `Cc1c(C(=O)NN2CCCCC2)nn(-c2ccccc2Cl)c1-c1ccc(C2CC2)cc1` the Ki (Cannabinoid receptor 1) was 4 nM.
`Cc1c(C(=O)NN2CCCCC2)nn(-c2ccc(Cl)cc2Cl)c1-c1ccc(C2CCCCC2)cc1` was tested, and the Ki (Cannabinoid receptor 1) was 13 nM and the ED50 (Mus musculus [1]) was > 3 mg/kg.
With `CCc1c(C(=O)NN2CCCCC2)nn(-c2ccc(Cl)cc2Cl)c1-c1ccc(C2CC2)cc1` the Ki (Cannabinoid receptor 1) was 4 nM, the ED50 (Mus musculus [1]) was 0.84 mg/kg and the Activity (Mus musculus [8]) was 47%. The Activity (Mus musculus [9]) was “Dose-dependent effect”, the Activity (Mus musculus [10]) was 8% and the Activity (Mus musculus [11]) was 15%. For the same molecule, the Activity (Mus musculus [12]) was 22% and the Activity (Mus musculus [13]) was 19%.
For `Cc1c(C(=O)NN2CCCCC2)nn(-c2ccc(Cl)cc2)c1-c1ccc(C2CC2)cc1`, the Ki (Cannabinoid receptor 1) was 79 nM.
Molecule `CCNC1(C(N)=O)CCN(c2ncnc3c2nc(-c2ccccc2Cl)n3-c2ccc(Cl)cc2)CC1` [OTENABANT] has an Activity (Mus musculus [14]) of 36.6 g, an Activity (Mus musculus [15]) of 9.45 mM and an Activity (Mus musculus [16]) of 5.34 mM. The Activity (Mus musculus [17]) was 1.32 mM, the Activity (Mus musculus [18]) was 4.4 mM and the Activity (Mus musculus [19]) was 0.85 mM.
In the case of `Cc1c(C(=O)NN2CCCCC2)nn(-c2ccc(Br)cc2Cl)c1-c1ccc(C2CC2)cc1`, the Ki (Cannabinoid receptor 1) is reported as 3 nM, the ED50 (Mus musculus [1]) is reported as 0.22 mg/kg and the Activity (Mus musculus [8]) is reported as 54%. For the same molecule, the Activity (Mus musculus [9]) was “Dose-dependent effect”, the Activity (Mus musculus [10]) was 9% and the Activity (Mus musculus [11]) was 19%. For the same molecule, the Activity (Mus musculus [12]) was 26% and the Activity (Mus musculus [13]) was 16%.
Molecule `Cc1c(C(=O)NN2CCCCC2)nn(-c2ccc(F)cc2F)c1-c1ccc(C2CC2)cc1` has a Ki (Cannabinoid receptor 1) of 34 nM.
`CCc1c(C(=O)NN2CCCC2)nn(-c2ccc(Cl)cc2Cl)c1-c1ccc(C2CC2)cc1` showed a Ki (Cannabinoid receptor 1) of 4 nM, an ED50 (Mus musculus [1]) of 0.84 mg/kg and an Activity (Mus musculus [8]) of 49%. For the same molecule, the Activity (Mus musculus [9]) was “Dose-dependent effect”, the Activity (Mus musculus [10]) was 8% and the Activity (Mus musculus [11]) was 15%. It also gave an Activity (Mus musculus [12]) of 21%, an Activity (Mus musculus [13]) of 36% and an Activity (Mus musculus [20]) of 35.6 g. It also gave an Activity (Mus musculus [21]) of 8.79 mM, an Activity (Mus musculus [22]) of 4.56 mM and an Activity (Mus musculus [23]) of 1.3 mM. It also gave an Activity (Mus musculus [24]) of 3.9 mM and an Activity (Mus musculus [25]) of 0.68 mM.
In the case of `Cc1c(C(=O)NN2CCCCC2)nn(-c2ccc(Cl)cc2Cl)c1-c1ccc(Cl)cc1` [RIMONABANT], the ED50 (Mus musculus [1]) is reported as 0.41 mg/kg, the Activity (Mus musculus [8]) is reported as 50% and the Activity (Mus musculus [9]) is reported as “Dose-dependent effect”. For the same molecule, the Activity (Mus musculus [10]) was 9%, the Activity (Mus musculus [11]) was 15% and the Activity (Mus musculus [12]) was 24%. It also gave an Activity (Mus musculus [13]) of 0%, an Activity (Mus musculus [20]) of 35.6 g and an Activity (Mus musculus [21]) of 8.84 mM. For the same molecule, the Activity (Mus musculus [22]) was 5.35 mM, the Activity (Mus musculus [23]) was 1.18 mM and the Activity (Mus musculus [24]) was 4.4 mM. It also gave an Activity (Mus musculus [25]) of 0.82 mM.
With `Cc1c(C(=O)NN2CCCCC2)nn(-c2ccc(Cl)cc2Cl)c1-c1ccc(C2CCC2)cc1.Cl` the Ki (Cannabinoid receptor 1) was 7 nM and the ED50 (Mus musculus [1]) was 4 mg/kg.
With `Cc1c(C(=O)NN2CCCC2)nn(-c2ccccc2)c1-c1ccc(C2CC2)cc1` the Ki (Cannabinoid receptor 1) was 121 nM.
